Tests used:
Format in all cases: functional, organism-based
Pseudomonas aeruginosa [1] = experiment: Susceptibility testing against Pseudomonas aeruginosa PAE_NUH05; R=Resistant
In short: (§1)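 Disk diffusion susceptibility profiling of P. aeruginosa reference and clinical isolates against empirically used antipseudomonal antibiotics. Each isolate was categorised as susceptible, intermediate or resistant.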

Pseudomonas aeruginosa [2] = experiment: Susceptibility testing against Pseudomonas aeruginosa PAE_NUH06; R=Resistant; in short: as §1
Pseudomonas aeruginosa [3] = experiment: Susceptibility testing against Pseudomonas aeruginosa ATCC 27853; S=Susceptible
In short: (§2)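 Disk diffusion susceptibility profiling against a panel of empirically used antipseudomonal antibiotics. Each strain was categorised as susceptible (S) or intermediate (I).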

Pseudomonas aeruginosa [4] = experiment: Susceptibility testing against Pseudomonas aeruginosa PAE_NUH24; S=Susceptible; in short: as §2
Pseudomonas aeruginosa [5] = experiment: Susceptibility testing against Pseudomonas aeruginosa PAE_NUH20; S=Susceptible; in short: as §2
Pseudomonas aeruginosa [6] = experiment: Susceptibility testing against Pseudomonas aeruginosa PAE_NUH07; I=Intermediate; in short: as §1
Pseudomonas aeruginosa [7] = experiment: Susceptibility testing against Pseudomonas aeruginosa PAE_NUH02; R=Resistant; in short: as §1
Pseudomonas aeruginosa [8] = experiment: Susceptibility testing against Pseudomonas aeruginosa PAE_NUH03; R=Resistant; in short: as §1
Pseudomonas aeruginosa [9] = experiment: Susceptibility testing against Pseudomonas aeruginosa PAE_NUH17; S=Susceptible; in short: as §2
Pseudomonas aeruginosa [10] = experiment: Susceptibility testing against Pseudomonas aeruginosa PAE_NUH01; R=Resistant; in short: as §1
Pseudomonas aeruginosa [11] = experiment: Susceptibility testing against Pseudomonas aeruginosa PAE_NUH21; S=Susceptible; in short: as §2
Pseudomonas aeruginosa [12] = experiment: Susceptibility testing against Pseudomonas aeruginosa PAE_NUH22; S=Susceptible; in short: as §2
Pseudomonas aeruginosa [13] = experiment: Susceptibility testing against Pseudomonas aeruginosa PAE_NUH25; S=Susceptible; in short: as §2
Pseudomonas aeruginosa [14] = experiment: Susceptibility testing against Pseudomonas aeruginosa PAE_NUH19; S=Susceptible; in short: as §2
Pseudomonas aeruginosa [15] = experiment: Susceptibility testing against Pseudomonas aeruginosa PAE_NUH04; R=Resistant; in short: as §1
Pseudomonas aeruginosa [16] = experiment: Susceptibility testing against Pseudomonas aeruginosa PAE_NUH23; S=Susceptible; in short: as §2
Pseudomonas aeruginosa [17] = experiment: Susceptibility testing against Pseudomonas aeruginosa PAE_NUH18; S=Susceptible; in short: as §2
Pseudomonas aeruginosa [18] = experiment: Susceptibility testing against Pseudomonas aeruginosa PAE_NUH20; R=Resistant; in short: as §1
Pseudomonas aeruginosa [19] = experiment: Susceptibility testing against Pseudomonas aeruginosa PAE_NUH18; R=Resistant; in short: as §1
Pseudomonas aeruginosa [20] = experiment: Susceptibility testing against Pseudomonas aeruginosa PAE_NUH19; R=Resistant; in short: as §1
Pseudomonas aeruginosa [21] = experiment: Susceptibility testing against Pseudomonas aeruginosa PAE_NUH25; R=Resistant; in short: as §1
Pseudomonas aeruginosa [22] = experiment: Susceptibility testing against Pseudomonas aeruginosa PAE_NUH17; R=Resistant; in short: as §1
Pseudomonas aeruginosa [23] = experiment: Susceptibility testing against Pseudomonas aeruginosa PAE_NUH24; R=Resistant; in short: as §1
Pseudomonas aeruginosa [24] = experiment: Susceptibility testing against Pseudomonas aeruginosa PAE_NUH21; I=Intermediate; in short: as §2
Pseudomonas aeruginosa [25] = experiment: Susceptibility testing against Pseudomonas aeruginosa PAE_NUH07; R=Resistant; in short: as §1
Pseudomonas aeruginosa [26] = experiment: Susceptibility testing against Pseudomonas aeruginosa PAE_NUH22; R=Resistant; in short: as §1
Pseudomonas aeruginosa [27] = experiment: Susceptibility testing against Pseudomonas aeruginosa PAE_NUH23; R=Resistant; in short: as §1
Pseudomonas aeruginosa [28] = experiment: Susceptibility testing against Pseudomonas aeruginosa PAE_NUH23; I=Intermediate; in short: as §1
Pseudomonas aeruginosa [29] = experiment: Susceptibility testing against Pseudomonas aeruginosa PAE_NUH24; I=Intermediate; in short: as §1
Pseudomonas aeruginosa [30] = experiment: Susceptibility testing against Pseudomonas aeruginosa PAE_NUH18; I=Intermediate; in short: as §1

Measured: Activity

CC(C)(O/N=C(\C(=O)N[C@@H]1C(=O)N2C(C(=O)[O-])=C(C[n+]3ccccc3)CS[C@H]12)c1csc(N)n1)C(=O)O
Resistant: Pseudomonas aeruginosa [1] | Pseudomonas aeruginosa [2] | Pseudomonas aeruginosa [7] | Pseudomonas aeruginosa [8] | Pseudomonas aeruginosa [10] | Pseudomonas aeruginosa [15]
Susceptible: Pseudomonas aeruginosa [3] | Pseudomonas aeruginosa [4] | Pseudomonas aeruginosa [5] | Pseudomonas aeruginosa [9] | Pseudomonas aeruginosa [11] | Pseudomonas aeruginosa [12] | Pseudomonas aeruginosa [13] | Pseudomonas aeruginosa [14] | Pseudomonas aeruginosa [16] | Pseudomonas aeruginosa [17]
I: Pseudomonas aeruginosa [6]

CN(C)[C@@H]1C(O)=C(C(N)=O)C(=O)[C@@]2(O)C(O)=C3C(=O)c4c(O)cccc4[C@@](C)(O)[C@H]3C[C@@H]12
Resistant: Pseudomonas aeruginosa [1] | Pseudomonas aeruginosa [2] | Pseudomonas aeruginosa [18] | Pseudomonas aeruginosa [7] | Pseudomonas aeruginosa [19] | Pseudomonas aeruginosa [8] | Pseudomonas aeruginosa [20] | Pseudomonas aeruginosa [21] | Pseudomonas aeruginosa [10] | Pseudomonas aeruginosa [22] | Pseudomonas aeruginosa [23] | Pseudomonas aeruginosa [25] | Pseudomonas aeruginosa [15] | Pseudomonas aeruginosa [26] | Pseudomonas aeruginosa [27]
Susceptible: Pseudomonas aeruginosa [3]
Partial resistance: Pseudomonas aeruginosa [24]

GENTAMICIN
Resistant: Pseudomonas aeruginosa [1] | Pseudomonas aeruginosa [2] | Pseudomonas aeruginosa [7] | Pseudomonas aeruginosa [8] | Pseudomonas aeruginosa [10] | Pseudomonas aeruginosa [25] | Pseudomonas aeruginosa [15]
I: Pseudomonas aeruginosa [28] | Pseudomonas aeruginosa [29] | Pseudomonas aeruginosa [30]
Susceptible: Pseudomonas aeruginosa [3] | Pseudomonas aeruginosa [5] | Pseudomonas aeruginosa [9] | Pseudomonas aeruginosa [11] | Pseudomonas aeruginosa [12] | Pseudomonas aeruginosa [13] | Pseudomonas aeruginosa [14]
